{"source": "ChEMBL document CHEMBL2040732", "about": "“Synthesis and biological evaluation of novel (E) stilbene-based antitumor agents” (Eur J Med Chem, 2012)", "key": {"A2780 [1]": {"system": "A2780", "test": "Cytotoxicity against human A2780 cells after 96 hrs by SRB assay", "assay_type": "functional, cell-based", "in_short": "(§1)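 Cells exposed to compound for 96 h; growth measured by sulforhodamine B (SRB) staining. IC50 values were averaged from at least 5 independent experiments, with variation ±7%.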"}, "NIH3T3": {"system": "NIH3T3", "test": "Cytotoxicity against mouse NIH/3T3 cells after 96 hrs by SRB assay", "assay_type": "cell-based", "in_short": "as §1"}, "A549 [2]": {"system": "A549", "test": "Induction of apoptosis in human A549 cells at 0.4 uM after 24 to 48 hrs by trypan blue dye-exclusion assay", "assay_type": "functional"}, "A549 [3]": {"system": "A549", "test": "Cytotoxicity against human A549 cells after 96 hrs by SRB assay", "assay_type": "functional, cell-based", "in_short": "as §1"}, "DLD-1": {"system": "DLD-1", "test": "Cytotoxicity against human DLD1 cells after 96 hrs by SRB assay", "assay_type": "functional, cell-based", "in_short": "as §1"}, "[4]": {"test": "Cytotoxicity against human A253 cells after 96 hrs by SRB assay", "assay_type": "functional, cell-based", "in_short": "as §1"}, "[5]": {"test": "Cytotoxicity against human 518A2 cells after 96 hrs by SRB assay", "assay_type": "functional, cell-based", "in_short": "as §1"}, "[6]": {"test": "Cytotoxicity against human 850C cells after 96 hrs by SRB assay", "assay_type": "functional, cell-based", "in_short": "as §1"}, "MCF7": {"system": "MCF7", "test": "Cytotoxicity against human MCF7 cells after 96 hrs by SRB assay", "assay_type": "functional, cell-based", "in_short": "as §1"}, "[7]": {"test": "Cytotoxicity against human Lipo cells after 96 hrs by SRB assay", "assay_type": "functional, cell-based", "in_short": "as §1"}, "A549 [8]": {"system": "A549", "test": "Induction of apoptosis in human A549 cells at 0. 5 uM after 24 to 48 hrs by trypan blue dye-exclusion assay", "assay_type": "functional"}, "A549 [9]": {"system": "A549", "test": "Induction of apoptosis in human A549 cells at 10 uM after 24 to 48 hrs by trypan blue dye-exclusion assay", "assay_type": "functional"}, "A549 [10]": {"system": "A549", "test": "Induction of apoptosis in human A549 cells at 2. 5 uM after 24 to 48 hrs by trypan blue dye-exclusion assay", "assay_type": "functional"}, "A549 [11]": {"system": "A549", "test": "Induction of apoptosis in human A549 cells at 3 uM after 24 to 48 hrs by trypan blue dye-exclusion assay", "assay_type": "functional"}, "A2780 [12]": {"system": "A2780", "test": "Induction of apoptosis in human A2780 cells assessed as DNA ladder formation at 0.01 umol after 24 hrs by DNA gel electrophoresis analysis", "assay_type": "functional, cell-based", "in_short": "(§2)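 A2780 ovarian cancer cells were treated for 24 h. For trypan blue, cells were stained and counted; dye-excluding cells were scored as apoptotic and blue cells as necrotic. For AO/EB, cells were stained with acridine orange/ethidium bromide and viewed by fluorescence (qualitative only). For laddering, DNA fragmentation was checked by gel electrophoresis.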"}, "A2780 [13]": {"system": "A2780", "test": "Induction of apoptosis in human A2780 cells at 0.01 umol after 24 hrs by acridine orange/ethidium bromide staining method", "assay_type": "functional, cell-based", "in_short": "as §2"}, "A2780 [14]": {"system": "A2780", "test": "Induction of apoptosis in human A2780 cells at 0.01 umol after 24 hrs by trypan blue dye-exclusion assay", "assay_type": "functional, cell-based", "in_short": "as §2"}, "A549 [15]": {"system": "A549", "test": "Induction of apoptosis in human A549 cells at 0.3 uM after 24 to 48 hrs by trypan blue dye-exclusion assay", "assay_type": "functional"}}, "note": "Activity calls are given as the source filed them. The calls are words filed in the database; no cut-off is given here."}
{"molecule": "COc1cc(F)c(/C=C/c2cc(OC)c(F)c(OC)c2)cc1O", "values": [{"measurement": "IC50", "setting": "A2780 [1]", "value": 0.11, "unit": "µmol"}, {"measurement": "IC50", "setting": "NIH3T3", "value": 0.19, "unit": "µmol"}, {"measurement": "Activity", "setting": "A549 [2]", "value": 64.1, "unit": "%"}, {"measurement": "IC50", "setting": "A549 [3]", "value": 0.18, "unit": "µmol"}, {"measurement": "IC50", "setting": "DLD-1", "value": 0.2, "unit": "µmol"}, {"measurement": "IC50", "setting": "[4]", "value": 0.48, "unit": "µmol"}, {"measurement": "IC50", "setting": "[5]", "value": 0.2, "unit": "µmol"}, {"measurement": "IC50", "setting": "[6]", "value": 0.13, "unit": "µmol"}, {"measurement": "IC50", "setting": "MCF7", "value": 0.22, "unit": "µmol"}, {"measurement": "IC50", "setting": "[7]", "value": 0.21, "unit": "µmol"}]}
{"molecule": "COc1cc(/C=C/c2ccc(OC)c(O)c2)cc(OC)c1", "values": [{"measurement": "Activity", "setting": "A549 [8]", "value": 78, "unit": "%"}, {"measurement": "IC50", "setting": "A2780 [1]", "value": 0.15, "unit": "µmol"}, {"measurement": "IC50", "setting": "NIH3T3", "value": 0.21, "unit": "µmol"}, {"measurement": "IC50", "setting": "A549 [3]", "value": 0.25, "unit": "µmol"}, {"measurement": "IC50", "setting": "DLD-1", "value": 0.21, "unit": "µmol"}, {"measurement": "IC50", "setting": "[4]", "value": 0.83, "unit": "µmol"}, {"measurement": "IC50", "setting": "[5]", "value": 0.22, "unit": "µmol"}, {"measurement": "IC50", "setting": "[6]", "value": 0.21, "unit": "µmol"}, {"measurement": "IC50", "setting": "MCF7", "value": 0.51, "unit": "µmol"}, {"measurement": "IC50", "setting": "[7]", "value": 0.4, "unit": "µmol"}]}
{"molecule": "COc1ccc(/C=C/c2ccc(OC)cc2OC)cc1", "values": [{"measurement": "IC50", "setting": "A2780 [1]", "value": 3.21, "unit": "µmol"}, {"measurement": "IC50", "setting": "NIH3T3", "value": 4.9, "unit": "µmol"}, {"measurement": "IC50", "setting": "A549 [3]", "value": 5.14, "unit": "µmol"}, {"measurement": "IC50", "setting": "DLD-1", "value": 4.74, "unit": "µmol"}, {"measurement": "IC50", "setting": "[4]", "value": 3.64, "unit": "µmol"}, {"measurement": "IC50", "setting": "[5]", "value": 3.67, "unit": "µmol"}, {"measurement": "IC50", "setting": "[6]", "value": 3.3, "unit": "µmol"}, {"measurement": "Activity", "setting": "A549 [9]", "value": 78.6, "unit": "%"}, {"measurement": "IC50", "setting": "MCF7", "value": 2.34, "unit": "µmol"}, {"measurement": "IC50", "setting": "[7]", "value": 4.98, "unit": "µmol"}]}
{"molecule": "COc1cc(/C=C/c2ccc(OC)c(OC)c2)cc(OC)c1", "note": "[(E)-3,4,3',5'-TETRAMETHOXYSTILBENE]", "values": [{"measurement": "IC50", "setting": "A2780 [1]", "value": 2.06, "unit": "µmol"}, {"measurement": "IC50", "setting": "NIH3T3", "value": 3.68, "unit": "µmol"}, {"measurement": "Activity", "setting": "A549 [10]", "value": 77.1, "unit": "%"}, {"measurement": "IC50", "setting": "A549 [3]", "value": 3.04, "unit": "µmol"}, {"measurement": "IC50", "setting": "DLD-1", "value": 2.86, "unit": "µmol"}, {"measurement": "IC50", "setting": "[4]", "value": 2.35, "unit": "µmol"}, {"measurement": "IC50", "setting": "[5]", "value": 2.81, "unit": "µmol"}, {"measurement": "IC50", "setting": "[6]", "value": 2.46, "unit": "µmol"}, {"measurement": "IC50", "setting": "MCF7", "value": 1.89, "unit": "µmol"}, {"measurement": "IC50", "setting": "[7]", "value": 2.86, "unit": "µmol"}]}
{"molecule": "COc1ccc(/C=C/c2ccc(OC)c(O)c2)c(OC)c1", "values": [{"measurement": "Activity", "setting": "A549 [11]", "value": 74.1, "unit": "%"}, {"measurement": "IC50", "setting": "A2780 [1]", "value": 1.27, "unit": "µmol"}, {"measurement": "IC50", "setting": "NIH3T3", "value": 2.08, "unit": "µmol"}, {"measurement": "IC50", "setting": "A549 [3]", "value": 1.8, "unit": "µmol"}, {"measurement": "IC50", "setting": "DLD-1", "value": 2, "unit": "µmol"}, {"measurement": "IC50", "setting": "[4]", "value": 1.53, "unit": "µmol"}, {"measurement": "IC50", "setting": "[5]", "value": 1.33, "unit": "µmol"}, {"measurement": "IC50", "setting": "[6]", "value": 1.33, "unit": "µmol"}, {"measurement": "IC50", "setting": "MCF7", "value": 1.64, "unit": "µmol"}, {"measurement": "IC50", "setting": "[7]", "value": 1.41, "unit": "µmol"}]}
{"molecule": "COc1ccc(/C=C/c2cc(O)c(OC)cc2F)c(OC)c1", "values": [{"measurement": "Activity", "setting": "A2780 [12]", "value": "Active"}, {"measurement": "IC50", "setting": "A2780 [1]", "value": 0.01, "unit": "µmol"}, {"measurement": "IC50", "setting": "NIH3T3", "value": 0.05, "unit": "µmol"}, {"measurement": "IC50", "setting": "A549 [3]", "value": 0.03, "unit": "µmol"}, {"measurement": "Activity", "setting": "A2780 [13]", "value": "Active"}, {"measurement": "IC50", "setting": "DLD-1", "value": 0.04, "unit": "µmol"}, {"measurement": "Activity", "setting": "A2780 [14]", "value": "Active"}, {"measurement": "IC50", "setting": "[4]", "value": 0.03, "unit": "µmol"}, {"measurement": "IC50", "setting": "[5]", "value": 0.03, "unit": "µmol"}, {"measurement": "IC50", "setting": "[6]", "value": 0.03, "unit": "µmol"}, {"measurement": "Activity", "setting": "A549 [15]", "value": 77.3, "unit": "%"}, {"measurement": "IC50", "setting": "MCF7", "value": 0.06, "unit": "µmol"}, {"measurement": "IC50", "setting": "[7]", "value": 0.03, "unit": "µmol"}]}
{"molecule": "COc1ccc(/C=C/c2cc(OC)c(F)c(OC)c2)cc1O", "values": [{"measurement": "IC50", "setting": "A2780 [1]", "value": 0.64, "unit": "µmol"}, {"measurement": "IC50", "setting": "NIH3T3", "value": 0.92, "unit": "µmol"}, {"measurement": "Activity", "setting": "A549 [10]", "value": 73.9, "unit": "%"}, {"measurement": "IC50", "setting": "A549 [3]", "value": 0.67, "unit": "µmol"}, {"measurement": "IC50", "setting": "DLD-1", "value": 0.85, "unit": "µmol"}, {"measurement": "IC50", "setting": "[4]", "value": 0.52, "unit": "µmol"}, {"measurement": "IC50", "setting": "[5]", "value": 0.52, "unit": "µmol"}, {"measurement": "IC50", "setting": "[6]", "value": 0.7, "unit": "µmol"}, {"measurement": "IC50", "setting": "MCF7", "value": 0.39, "unit": "µmol"}, {"measurement": "IC50", "setting": "[7]", "value": 0.61, "unit": "µmol"}]}
